Columns and labels:
MATE2-K [1] = target: T1, MATE2-K (Homo sapiens, UniProt Q86VL8); test: Inhibition of MATE2-K transport of tetraethylammonium; assay type: cell-based
OCT3 = target: T2, OCT3 (Homo sapiens, UniProt O75751); test: Inhibition of OCT3 transport of 1-methyl-4-phenylpyridinium; assay type: cell-based
T2 sequence (O75751 1-556): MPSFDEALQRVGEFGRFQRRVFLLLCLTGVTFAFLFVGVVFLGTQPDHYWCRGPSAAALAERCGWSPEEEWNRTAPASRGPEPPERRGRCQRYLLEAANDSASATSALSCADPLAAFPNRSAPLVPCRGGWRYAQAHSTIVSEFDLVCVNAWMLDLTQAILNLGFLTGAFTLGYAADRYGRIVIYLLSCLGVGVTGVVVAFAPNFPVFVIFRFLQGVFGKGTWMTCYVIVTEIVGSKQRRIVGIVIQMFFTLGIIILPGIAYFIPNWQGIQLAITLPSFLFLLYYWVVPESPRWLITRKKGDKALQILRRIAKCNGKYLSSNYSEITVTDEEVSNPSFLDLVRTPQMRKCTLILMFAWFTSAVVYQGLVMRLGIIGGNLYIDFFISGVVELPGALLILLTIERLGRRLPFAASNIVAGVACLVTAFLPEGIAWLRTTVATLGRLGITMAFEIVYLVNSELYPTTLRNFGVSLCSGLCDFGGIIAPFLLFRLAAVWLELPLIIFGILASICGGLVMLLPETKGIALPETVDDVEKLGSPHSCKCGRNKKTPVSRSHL

OAT2 [2] = target: T3, OAT2 (Homo sapiens, UniProt Q9Y694); test: Inhibition of OAT2 transport of 3′,5′-cyclic GMP; assay type: cell-based
T3 sequence (Q9Y694 1-548): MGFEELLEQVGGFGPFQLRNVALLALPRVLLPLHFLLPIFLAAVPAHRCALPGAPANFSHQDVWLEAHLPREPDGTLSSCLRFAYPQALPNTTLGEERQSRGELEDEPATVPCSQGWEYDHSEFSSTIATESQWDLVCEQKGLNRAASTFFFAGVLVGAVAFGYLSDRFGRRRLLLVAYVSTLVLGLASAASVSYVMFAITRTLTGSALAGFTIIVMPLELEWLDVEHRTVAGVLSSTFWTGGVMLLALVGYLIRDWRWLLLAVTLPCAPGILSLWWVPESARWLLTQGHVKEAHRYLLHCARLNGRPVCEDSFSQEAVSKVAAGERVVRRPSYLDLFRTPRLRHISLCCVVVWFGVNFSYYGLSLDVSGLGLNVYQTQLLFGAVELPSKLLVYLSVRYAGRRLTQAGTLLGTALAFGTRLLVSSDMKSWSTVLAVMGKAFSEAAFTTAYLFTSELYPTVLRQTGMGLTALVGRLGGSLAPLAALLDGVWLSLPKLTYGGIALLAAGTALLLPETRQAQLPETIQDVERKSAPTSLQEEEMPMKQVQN

[3] = most prominent effects, clinical; cited from earlier work
OCT2 = target: T4, OCT2 (Homo sapiens, UniProt O15244); test: Inhibition of OCT2 transport of tetraethylammonium; assay type: cell-based
T4 sequence (O15244 1-555): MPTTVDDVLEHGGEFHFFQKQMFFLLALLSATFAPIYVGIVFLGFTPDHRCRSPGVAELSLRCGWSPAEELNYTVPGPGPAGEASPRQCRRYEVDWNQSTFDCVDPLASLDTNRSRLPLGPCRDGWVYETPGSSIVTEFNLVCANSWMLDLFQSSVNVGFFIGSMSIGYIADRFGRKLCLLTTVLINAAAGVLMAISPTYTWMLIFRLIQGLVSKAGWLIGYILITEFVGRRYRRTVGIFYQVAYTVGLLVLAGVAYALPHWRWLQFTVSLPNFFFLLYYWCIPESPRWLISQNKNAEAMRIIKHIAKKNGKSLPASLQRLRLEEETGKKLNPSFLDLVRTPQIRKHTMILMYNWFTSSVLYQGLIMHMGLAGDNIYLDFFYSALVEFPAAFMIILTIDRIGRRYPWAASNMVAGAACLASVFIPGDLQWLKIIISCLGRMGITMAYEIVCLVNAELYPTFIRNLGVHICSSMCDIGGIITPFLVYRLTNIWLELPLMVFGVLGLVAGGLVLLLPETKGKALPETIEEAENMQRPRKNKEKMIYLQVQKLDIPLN

OAT3 [4] = target: T5, OAT3 (Homo sapiens, UniProt Q8TCC7); assay type: cell-based; settings: transiently transfected HEK293 cells; data not shown
T5 sequence (Q8TCC7 1-542): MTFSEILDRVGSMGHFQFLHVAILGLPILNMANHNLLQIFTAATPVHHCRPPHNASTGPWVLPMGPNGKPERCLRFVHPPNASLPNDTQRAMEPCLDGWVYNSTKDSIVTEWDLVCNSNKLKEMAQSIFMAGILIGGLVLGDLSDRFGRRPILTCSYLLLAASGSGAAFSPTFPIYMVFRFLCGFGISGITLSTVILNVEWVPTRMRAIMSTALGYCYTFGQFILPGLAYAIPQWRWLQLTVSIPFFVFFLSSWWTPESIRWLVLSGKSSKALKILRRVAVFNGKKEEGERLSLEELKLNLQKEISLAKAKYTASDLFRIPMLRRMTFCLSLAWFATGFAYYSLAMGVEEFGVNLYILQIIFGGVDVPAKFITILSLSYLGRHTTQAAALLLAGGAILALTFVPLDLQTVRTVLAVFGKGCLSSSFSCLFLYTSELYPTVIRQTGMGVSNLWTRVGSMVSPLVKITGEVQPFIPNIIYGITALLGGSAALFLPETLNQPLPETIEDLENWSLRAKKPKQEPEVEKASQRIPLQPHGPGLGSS

OAT3 [5] = target: T5, OAT3; settings: human OAT3, transiently transfected HEK293 cells; cited from earlier work
OAT2 [6] = target: T3, OAT2; test: Creatinine transport by OAT2 in transiently transfected MDCKII cells; assay type: cell-based
MATE2-K [7] = target: T1, MATE2-K; test: Creatinine transport by MATE2-K in transiently transfected MDCKII cells; assay type: cell-based
MATE1 = target: T6, MATE1 (Homo sapiens, UniProt Q96FL8); test: Creatinine transport by MATE1 in transiently transfected MDCKII cells; assay type: cell-based
T6 sequence (Q96FL8 1-570): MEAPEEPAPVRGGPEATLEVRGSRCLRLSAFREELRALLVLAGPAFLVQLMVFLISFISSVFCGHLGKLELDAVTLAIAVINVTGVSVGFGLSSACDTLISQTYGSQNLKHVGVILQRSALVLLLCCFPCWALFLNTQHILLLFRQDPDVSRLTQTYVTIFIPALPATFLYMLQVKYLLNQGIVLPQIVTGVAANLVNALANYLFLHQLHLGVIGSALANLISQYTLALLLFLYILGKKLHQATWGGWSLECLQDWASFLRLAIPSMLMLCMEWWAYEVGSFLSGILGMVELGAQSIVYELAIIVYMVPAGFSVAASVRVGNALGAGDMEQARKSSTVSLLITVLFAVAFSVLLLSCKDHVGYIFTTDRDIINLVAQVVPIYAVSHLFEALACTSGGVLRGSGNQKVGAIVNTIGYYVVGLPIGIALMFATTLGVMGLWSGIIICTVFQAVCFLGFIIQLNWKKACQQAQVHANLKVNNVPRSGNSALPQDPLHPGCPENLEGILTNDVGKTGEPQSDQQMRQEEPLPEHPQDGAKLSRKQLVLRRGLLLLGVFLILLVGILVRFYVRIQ
Procedure, shortened: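 Transiently transfected polarized MDCKII cells were preincubated 20 min in Hank's balanced salt solution with 30 mmol/l NH4Cl. Uptake was started by adding creatinine, 31 μmol/l to 20 mmol/l, to the chamber matching the transporter's apical or basolateral expression. Cells were washed four times with ice-cold PBS and extracted in 1:1 acetonitrile:water. Intracellular substrate was counted radiometrically. Kinetic constants were fitted from concentration dependence over n⩾3 independent experiments.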

[8] = more modest effects, clinical; cited from earlier work
[9] = substrate: CN1CC(=O)NC1=N; test: Creatinine transport by OAT2 in transiently transfected MDCKII cells; assay type: cell-based, human; settings: other: creatinine transport by OAT2, transiently transfected cells
[10] = substrate: CN1CC(=O)NC1=N; test: Creatinine transport by OCT2 in transiently transfected MDCKII cells; assay type: cell-based, human; settings: other: creatinine transport by OCT2, transiently transfected cells
[11] = substrate: CN1CC(=O)NC1=N; test: Creatinine transport by OCT3 in transiently transfected MDCKII cells; assay type: cell-based, human; settings: other: creatinine transport by OCT3, transiently transfected cells

T1 sequence (Q86VL8 1-566 isoform Q86VL8-3): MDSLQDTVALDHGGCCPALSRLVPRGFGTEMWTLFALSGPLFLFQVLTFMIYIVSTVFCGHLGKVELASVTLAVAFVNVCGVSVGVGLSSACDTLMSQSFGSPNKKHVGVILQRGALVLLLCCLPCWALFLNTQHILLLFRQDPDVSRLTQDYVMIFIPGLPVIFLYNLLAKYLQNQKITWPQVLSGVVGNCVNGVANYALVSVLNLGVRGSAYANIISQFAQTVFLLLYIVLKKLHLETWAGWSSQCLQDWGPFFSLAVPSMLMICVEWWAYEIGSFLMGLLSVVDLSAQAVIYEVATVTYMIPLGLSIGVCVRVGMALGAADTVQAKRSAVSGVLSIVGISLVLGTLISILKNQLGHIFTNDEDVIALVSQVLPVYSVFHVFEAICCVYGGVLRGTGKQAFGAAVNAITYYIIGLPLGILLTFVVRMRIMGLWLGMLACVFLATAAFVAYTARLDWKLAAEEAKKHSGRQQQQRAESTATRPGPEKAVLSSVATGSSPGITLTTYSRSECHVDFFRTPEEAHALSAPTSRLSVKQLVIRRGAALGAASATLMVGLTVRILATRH

## CN/C(=N/CCSCc1nc[nH]c1C)NC#N [Cimetidine, cimetidine]
MATE2-K [1]
  IC50: 46.6 ± 7.23 µM
OCT3
  IC50: 87.7 ± 55.1 µM
OAT2 [2]
  IC50: 72.8 ± 17 µM
[3]
  Decreases in creatinine clearance: 15–34 ml/min per 1.73 m^2
OCT2
  IC50: 135 ± 16 µM

## COc1cc(Cc2cnc(N)nc2N)cc(OC)c1OC [Trimethoprim, trimethoprim]
OCT2
  IC50: 68 ± 5.2 µM

## CN1CC(=O)NC1=N [creatinine]
OAT3 [4]
  OAT3-dependent transport of creatinine: no OAT3-dependent transport of creatinine was observed
OAT3 [5]
  Increase in creatinine accumulation over mock transfection: 60%
OAT2 [6]; creatinine transport by OAT2
  Vmax: 117 × 10^4 pmol/min per mRNA copy number
OAT2 [6]; physiological creatinine concentration (100 μmol/l), faster than OCT2
  Transport rate for OAT2 relative to OCT2: 4.7 fold
OAT2 [6]; physiological creatinine concentration (100 μmol/l), faster than OCT3
  Transport rate for OAT2 relative to OCT3: 2.3 fold
MATE2-K [7]; creatinine transport by MATE2-K
  Vmax: >20 × 10^4 pmol/min per mRNA copy number
MATE2-K [7]; human, transiently transfected MDCKII cells expressing MATE2-K
  Km: > 2000 µM
MATE1; creatinine transport by MATE1
  Vmax: >2 × 10^4 pmol/min per mRNA copy number
MATE1; human, transiently transfected MDCKII cells expressing MATE1
  Km: > 2000 µM

## CC(C)c1nc(CN(C)C(=O)N[C@H](C(=O)N[C@@H](Cc2ccccc2)C[C@H](O)[C@H](Cc2ccccc2)NC(=O)OCc2cncs2)C(C)C)cs1 [Ritonavir, ritonavir]
OAT2 [2]; model substrate, curve could not be generated
  Concentration-dependent inhibition of OAT2-dependent transport: lack of concentration-dependent inhibition

## Cc1cc(/C=C/C#N)cc(C)c1Nc1ccnc(Nc2ccc(C#N)cc2)n1 [Rilpivirine, rilpivirine]
[8]
  Serum creatinine increases: ~0.1 mg/dL

B1: OAT2 (Homo sapiens) (protein)
chain: T3 sequence (Q9Y694 1-548)
[9]
  Km: 986 ± 177 µM

B2: OCT2 (Homo sapiens) (protein)
chain: T4 sequence (O15244 1-555)
[10]
  Km: 1860 ± 370 µM

B3: OCT3 (Homo sapiens) (protein)
chain: T2 sequence (O75751 1-556)
[11]
  Km: 1320 ± 380 µM

— paper PMC4120670 (Kidney International, 2014)
